Screening results as filed in PubChem.
KCNQ1 act: human KCNQ1 channel potentiation or activation. B-score at 10 µM. AID 2648. 310,000 compounds, 0.35% hits. CHO-K1 KCNQ1, thallium flux FluxOR fluorescence; active compounds read high;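 active means fluorescence ratio B-score, a plate-corrected score, at least three library SD, with initial intensity B-score within 5 SD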
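Assay system: CHO-K1 cells stably expressing KCNQ1; Medium: assay buffer with matched DMSO; Also added: K+/Tl+ depolarizing stimulus; Dosing: single dose; Timing: dye 90 min, compound 20 min, room temperature; Measured by: kinetic FluxOR thallium fluorescence, 10-s 1-Hz baseline, 110-s post-stimulus read; Read-out: peak-minus-minimum fluorescence over initial fluorescence, negative-control normalized, B-scored.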
KCNK9 block: human KCNK9 channel inhibition; Q9NPC2; HEK293 KCNK9, FluxOR thallium flux fluorescence; active compounds read low; B-score at 10 µM; 310,000 compounds, 1.2% hits; AID 488922;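 active means ratio B-score over 3 SD below the library mean, with starting fluorescence within 5 SD of its mean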;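 further: negative B-score means less thallium flux so channel inhibition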
Cl transport mod: KCC2 (human) Cl- transport modulation | Q9H2X9 | KCC2 cells, thallium flux FluoZin-2 fluorescence | B-score of Tl+ flux slope (higher = more flux/activation; lower = inhibition) at 10 µM | 190,000 compounds, 2.2% hits | AID 1456;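 active means thallium flux slope and its plate-corrected score both differing from the plate sample mean at a set confidence after two filtering rounds, in either direction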;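 further: slope of fluorescence scaled to starting intensity during 10 to 20 s after thallium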
hERG protect: shields human hERG channel from block by proarrhythmic agents | activation (rescue from dofetilide block), less the hit threshold, % at 10 µM | CHO-hERG, FluxOR thallium flux, dofetilide IC70 present | 310,000 compounds, 0.51% hits | Q12809;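 active means activation above the mean of controls blocked by dofetilide plus 5 SD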;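 further: thallium influx through hERG after potassium depolarization seen as dye fluorescence rise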
KCNK3 inh: human KCNK3 channel inhibition, primary screen; O14649; CHO-KCNK3 thallium flux, FluxOR fluorescence; active compounds read low; B-score at 10 µM; 340,000 compounds, 0.84% hits; AID 602410;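 active means B-score under library mean minus 4 SD, starting fluorescence ratio at most library mean plus 5 SD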;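 further: more negative B-score means stronger inhibition of thallium flux through KCNK3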
KCNQ1 inh: inhibitors of human KCNQ1 potassium channel. B-score at 10 µM. P51787. CHO-K1 KCNQ1, FluxOR thallium flux fluorescence; active compounds read high. 310,000 compounds, 1.3% hits;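 active means compounds whose thallium flux B-score, printed positive for inhibition, exceeds three library SD while starting fluorescence stays within three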;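 further: channel opened by potassium depolarization with thallium stimulus after 20 min compound exposure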
KCNK9 inh conf: human KCNK9 inhibitor confirmation | 4,900 compounds, 43% hits | AID 492992 | inhibition, % at 10 µM | HEK293 KCNK9 cells, FluxOR thallium flux fluorescence | shares compounds with KCNK9 block;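 active means thallium signal inhibited by more than 5 SD of the compound-free buffer control wells, on both duplicate plates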;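 further: 0% = assay buffer control wells without compound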
Kir21 sel: tests whether KCNK9 modulators also affect mouse Kir2.1. shares compounds with KCNK9 block. Kir2.1 cells, FluxOR thallium flux fluorescence. 4,900 compounds, 4% hits. inhibition, % at 10 µM;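 active means thallium signal drop more than 5 SD beyond the mean of the no-compound control wells, seen in both duplicate plates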;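 further: signal is fluorescence rise after thallium addition divided by baseline fluorescence; plate controls were assay buffer only for no effect and full block by chlorpromazine control for full effect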
Target sequence (P35561 whole entry, looked up): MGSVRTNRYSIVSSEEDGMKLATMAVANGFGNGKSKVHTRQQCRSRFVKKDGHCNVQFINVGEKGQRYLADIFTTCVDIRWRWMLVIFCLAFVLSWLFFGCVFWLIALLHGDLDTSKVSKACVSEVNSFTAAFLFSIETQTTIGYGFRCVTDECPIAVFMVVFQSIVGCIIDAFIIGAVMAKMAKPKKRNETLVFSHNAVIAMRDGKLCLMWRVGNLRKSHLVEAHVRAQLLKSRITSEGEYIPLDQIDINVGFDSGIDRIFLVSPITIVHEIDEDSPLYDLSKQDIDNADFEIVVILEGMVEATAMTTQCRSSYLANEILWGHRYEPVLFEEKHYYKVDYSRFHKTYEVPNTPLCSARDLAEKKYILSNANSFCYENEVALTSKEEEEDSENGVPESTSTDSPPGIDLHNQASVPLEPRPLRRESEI
HEK293 Tl ctr: second counter-screen for KCNK9 modulators: effect in non-induced cells | shares compounds with KCNK9 block | non-induced KCNK9-HEK293, FluxOR thallium flux | inhibition, % at 10 µM | 4,900 compounds, 40% hits | AID 492997;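 active means thallium signal drop beyond 5 SD of the untreated control mean, on both duplicate plates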;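 further: plate controls were buffer only IC0 wells for no effect and SID17386958 at its maximal inhibitory level for full effect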
* = called active by the depositor; i = inactive; / = no result shown. Sampled rows, rich in hits. Any-hit rate of the full collection: about 4.1%.

SMILES | KCNQ1 act | KCNK9 block | Cl transport mod | hERG protect | KCNK3 inh | KCNQ1 inh | KCNK9 inh conf | Kir21 sel | HEK293 Tl ctr
CC/C(=N\NS(=O)(=O)c1ccc(C)cc1)c1ccco1 | i | i | / | -6.4 | i | i | / | / | /
COc1ccc(C(=O)Nc2cc(C)nn2-c2ccc(C)cc2)cc1 | i | i | / | -8.5 | i | i | / | / | /
COc1ccc(N2C(=O)CSC23C(=O)N2c4c(cccc43)C(C)=CC2(C)C)cc1 (stereo not drawn) | i | -8.65* | / | -11.7 | i | i | i | i | 46.0%*
C=CCn1c(=O)c2c(nc3n2CCCN3CCc2ccc(OC)c(OC)c2)n(C)c1=O | i | i | / | -7.8 | i | i | / | / | /
Cc1cccc(C(=O)NC(=S)Nc2ccccc2C(=O)O)c1 | i | i | -0.0869 | -2.2 | i | i | / | / | /
O=C(CCl)N(c1ccc(Cl)cc1)c1c[nH]c2ccccc12 | i | i | -1.51 | -17.1 | i | i | i | i | i
COc1cccc2c1-c1c(C(=O)O)cccc1C2=O | i | i | / | -8.9 | i | i | i | i | i
Cc1ccccc1CN(CC(=O)Nc1cccc([N+](=O)[O-])c1)S(=O)(=O)c1ccc(Cl)cc1 | i | i | -0.652 | -10.2 | i | 9* | i | i | i
COc1ccccc1S(=O)(=O)Cc1ccc(C(=O)N2CCN(c3ccccn3)CC2)o1 | / | / | -0.428 | / | i | / | / | / | /
Nc1c(-c2ccccc2)c(CSc2nc3ccccc3[nH]2)nn1-c1ccc(Cl)cc1 | i | -9.28* | -0.306 | -8.2 | i | i | 60.0%* | i | 28.5%*
O=C(c1ccccn1)N(Cc1ccco1)C1(C(=O)NC2CCCC2)CCCCC1 | i | i | 0.687 | -6.5 | i | i | / | / | /
Cc1ccc([N+](=O)[O-])c(OCCN2CCNCC2)c1 | i | i | 0 | -2.2 | i | i | i | i | i
O=[N+]([O-])c1ccc(Cl)c(S(=O)(=O)N2CCCCCC2)c1 | i | -10.5* | 0.0392 | -7.5 | i | i | i | i | 24.0%*
CCOC(=O)/C(C#N)=C\c1cc(C)n(-c2ccccc2)c1C | i | i | -0.374 | -10.9 | i | i | / | / | /
COC(=O)Cc1[nH]n(-c2nc3ccccc3s2)c(=O)c1C(C)=Nc1ccc(C)cc1 | i | i | 2.48 | 0.0 | i | i | / | / | /
C=CCN(C(=O)c1ccc2snnc2c1)c1ccccc1 | i | i | / | -1.0 | i | i | / | / | /
CC(C)Cc1nc(N2CCN(C(=O)c3ccccc3)CC2)c(C#N)c2c1CCC2 | i | i | 0.0395 | -17.0 | i | i | / | / | /
Cc1cccnc1NC(=O)C1CCN(S(=O)(=O)c2c(C)noc2/C=C/c2ccco2)CC1 | i | i | -1.47 | -10.8 | i | i | i | i | i
CCn1c(COc2ccccc2)nnc1SCC(=O)Nc1ccc(N2CCOCC2)cc1 | i | i | / | -8.4 | i | i | / | / | /
Cc1ccc(Cl)cc1Nc1nc(-c2sc(NC(=O)C(C)(C)C)nc2C)cs1 | i | -13.4* | -0.495 | -13.8 | i | i | 56.5%* | i | i
NC(=O)C1(c2ccccc2)OC1c1ccccc1 (stereo not drawn) | i | i | / | -8.4 | i | i | / | / | /
COc1cccc(CN2CC(C(=O)NCCCn3cccn3)CCC2=O)c1 (stereo not drawn) | i | i | / | -8.9 | i | i | / | / | /
CCOC(=O)c1c(N)sc(C(O)(C(F)(F)F)C(F)(F)F)c1-c1ccc(F)cc1 | i | -9.27* | 0.0534 | -38.6 | -12.2* | i | 54.0%* | i | 39.0%*
COc1ccc(C(=O)NC(=S)NCCc2ccccc2)cc1 | i | i | 0.769 | -11.0 | i | i | / | / | /
Cc1ccc(C(=O)NNC(=O)COc2ccc(Cl)cc2C)o1 | / | / | / | / | i | / | / | / | /
SMILES | KCNQ1 act | KCNK9 block | Cl transport mod | hERG protect | KCNK3 inh | KCNQ1 inh | KCNK9 inh conf | Kir21 sel | HEK293 Tl ctr
CN(C/C=C/C#CC(C)(C)C)Cc1cccc2ccccc12 | i | i | / | -8.6 | i | i | i | i | i
C=CCn1c(SCCC)nc2sc3c(c2c1=O)CCc1ccccc1-3 | i | i | 0.586 | -8.5 | i | i | i | i | i
O=C(CSc1nc(Cc2ccccc2)nc2ccccc12)c1ccc2c(c1)OCCO2 | i | -14.3* | 0.447 | -3.4 | i | i | 57.0%* | i | 34.0%*
Cc1csc(SCC(=O)Nc2ccc3[nH]c(=O)[nH]c3c2)n1 | / | / | / | / | i | / | / | / | /
COC(=O)C1=NN(C(=O)c2cccc(Br)c2)C(O)(c2ccc(Cl)cc2)C1 (stereo not drawn) | 82* | i | 92.3* | 59.5* | i | i | i | i | i
O=C(NCC(=O)N1CCN(S(=O)(=O)c2c(F)cccc2F)CC1)c1ccccc1F | / | / | / | / | i | / | / | / | /
Cc1cc(C)c2oc(=O)cc(CN3CCCCC3)c2c1 | i | i | / | -0.8 | i | i | i | i | i
N#CC(C#N)=Cc1cn(-c2ncc(C(F)(F)F)cc2Cl)c2ccccc12 | i | i | / | 0.2 | i | i | / | / | /
Cc1nn(Cc2ccc(Cl)cc2)c(=O)n1N(C)c1ncc(C(F)(F)F)cc1Cl | i | i | -1.38 | -5.7 | i | i | i | i | i
COC(CNC(=O)C(=O)NCC1CCCN1S(=O)(=O)c1cccs1)OC (stereo not drawn) | i | i | / | -9.9 | i | i | / | / | /
CCn1cc(/C=N/N=C2\CCC3C4CCc5cc(O)ccc5C4CC[C@]23C)c(C)n1 (stereo partly drawn) | i | i | 0.653 | -7.8 | i | i | i | i | i
CCCCCN=C(N)N/N=C/c1c[nH]c2ccc(OC)cc12 | i | -11.1* | / | -30.5 | i | 7* | 66.0%* | 64.0%* | i
O=C(CSc1nnc(CNC(=O)c2ccccc2)o1)Nc1ccc2c(c1)OCCO2 | i | i | / | -13.1 | i | i | / | / | /
C#Cc1cccc(NC(=O)c2ccc3c(c2)C(=O)N(Cc2cccnc2)C3=O)c1 | i | i | / | -5.3 | i | i | / | / | /
O=C1c2ccccc2C(Nc2ccc(S(=O)(=O)N3CCOCC3)cc2)N1Cc1ccco1 (stereo not drawn) | i | i | -0.529 | -12.2 | i | i | / | / | /
